# Assay outcomes: PubChem BioAssay, The Scripps Research Institute Molecular Screening Center
# GALR2 ag: agonists of human galanin receptor 2 (GALR2) | GALR2-expressing cells, agonist activation read-out | activation, % (test concentration not listed) | 0.48% of 140,000 active; in the data active = activation above about 5%, passing the limit was not always enough;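 also: 0% = vehicle buffer wells and 100% = reference agonist at full effect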
# Target sequence (O43603 whole entry, looked up): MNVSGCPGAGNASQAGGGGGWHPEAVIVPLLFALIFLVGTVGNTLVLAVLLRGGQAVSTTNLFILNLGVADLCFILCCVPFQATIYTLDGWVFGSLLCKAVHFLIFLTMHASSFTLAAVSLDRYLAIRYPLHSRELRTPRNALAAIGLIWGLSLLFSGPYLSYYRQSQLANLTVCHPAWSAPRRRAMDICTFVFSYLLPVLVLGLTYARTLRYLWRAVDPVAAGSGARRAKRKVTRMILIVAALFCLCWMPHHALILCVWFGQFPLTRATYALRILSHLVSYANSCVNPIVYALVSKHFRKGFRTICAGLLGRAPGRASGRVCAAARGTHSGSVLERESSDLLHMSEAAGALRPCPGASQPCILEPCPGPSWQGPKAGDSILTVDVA
# S1P2 antag: antagonists of human S1P2 receptor; inhibition, % at 5 µM; O95136; AID 736; 0.21% of 97,000 active; cell-based S1P2 antagonist assay, inhibition at 5 uM; in the data active = inhibition above about 45%;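 also: CRE beta-lactamase reporter cells expressing human S1P2 stimulated with S1P; 0% = agonist at EC80 alone and 100% = agonist plus reference antagonist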
# S1P2 ag: agonists of human S1P2 receptor; O95136; S1P2-expressing cell line, agonist reporter read-out; activation, % at 4.5 µM; 0.46% of 97,000 active; AID 729; in the data active = activation above about 16%;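 also: 0% = vehicle low control and 100% = maximal reference agonist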
# GALR2 blocker: GALR2 (human) receptor antagonism. O43603. AID 828. inhibition, % at 4 µM. GALR2-expressing cells, antagonist mode. 0.39% of 140,000 active; in the data active = inhibition above about 27%;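 also: cells stimulated with galanin 1-16 at roughly its EC80; 0% = agonist challenge control and 100% = basal control without agonist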
# Rev-RRE block: disrupts HIV-1 Rev binding to RRE RNA | P05866 | Rev peptide-RRE RNA binding, FRET | inhibition, % at 8 µM | 0.79% of 97,000 active | AID 704;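 active = inhibition above the screen-wide mean plus 3 SD, cut at about 35% in these data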;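 also: 0% = median DMSO wells and 100% = median Neomycin B control wells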
# Target sequence (P05866 whole entry, looked up): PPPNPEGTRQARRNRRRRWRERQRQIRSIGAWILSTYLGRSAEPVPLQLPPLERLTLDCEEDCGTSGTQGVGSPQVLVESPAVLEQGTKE
#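 assay system = Cy5-tagged RRE RNA duplex with fluorescein-tagged Rev peptide | incubation = 5 + 15 min at 25 °C | also added = labelled Rev peptide | measure = % inhibition of FRET ratio versus controls | benchmarks = DMSO wells as 0% and neomycin B wells as 100% inhibition | measured by = FRET fluorescence readout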
# EphB4 antag: blocks human EphB4 binding to ephrin-B2 | P54760 | EphB4 LBD / TNYL-RAW-Alexa532 peptide, fluorescence polarization | inhibition, % at 7 µM | 0.15% of 97,000 active | AID 720;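 active = inhibition above the screen-wide mean inhibition plus 3 SD, cut at about 15% in these data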;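 also: 0% = DMSO wells and 100% = excess unlabeled TNYL-RAW peptide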
# * hit, by the source's call; . = not tested or not shown; [ ] = another dose, or the depositor's remark. A selection: hits, their analogues and other compounds. The true share with any hit is near 1.8%.
SMILES,GALR2 ag,S1P2 antag,S1P2 ag,GALR2 blocker,Rev-RRE block,EphB4 antag
COc1ccc(N2CCn3c2nc2c3c(=O)n(CCCc3ccccc3)c(=O)n2C)c(OC)c1,-0.9,57.7*,-4.2,0.3,0.9,4.8
Cc1c2cc(O)c(=O)cc-2oc2cc(O)c(O)cc12,-0.5,-18.8,2.0,-2.1,139.8*[fluorescence artefact?],48.5*[fluorescence artefact?]
C/C(Cn1cnc([N+](=O)[O-])n1)=N/NC(=O)COc1c(Cl)cc(Cl)cc1Cl,0.1,.,.,-5.2,.,.
CC(=O)Nc1ccc(N2C(C(C)=O)=NN(c3ccc(Cl)cc3)C2c2sccc2C)cc1 (centres undefined),-0.6,24.6,-3.4,-8.1,5.3,16.7*
C=CCN(CC=C)C(=O)c1cc2ccccc2c(=O)o1,0.4,.,.,-16.4,.,.
CSc1sc2ccccc2[n+]1CCCS(=O)(=O)[O-],-1.7,3.2,25.6*,-9.8,4.5,-0.4
Nc1c(C(=O)NCCN2CCOCC2)c2nc3ccccc3nc2n1CCc1ccccc1F,5.3*,-38.1,45.3*,-19.2,8.6,-6.8
Cc1ccc(-c2ccc(/C=C(\C#N)C(=O)Nc3cc(C)nn3-c3ccccc3)o2)cc1,-1.1,-11.6,-4.6,2.2,103.4*[fluorescence artefact?],1.2
CC1(C)CC(=O)C=C(Nc2ccc(C(=O)O)cc2)C1,-0.1,-8.7,-2.8,7.7,18.0,-8.7
O=C(CCn1c(=O)oc2ccccc21)Nc1ccccc1,7.9*,6.2,0.2,-13.8,3.4,2.1
O=C(COc1ccc(/C=N/NC(=O)C(=O)N2CCCCCC2)cc1)Nc1ccccc1Cl,0.2,.,.,1.4,.,.
O=C(Cn1cc(SCc2cccc(Cl)c2)c2ccccc21)N1CCOCC1,-1.4,.,.,2.0,.,.
O=c1oc2ccccc2cc1-c1nc(-c2cccs2)cs1,0.6,2.0,0.5,2.6,61.5*,-3.9
Cn1c(SCC(=O)c2ccc3c(c2)Cc2ccccc2-3)nnc1-c1cccc(N)c1,-2.5,.,.,6.5,.,.
CCOC(=O)C1=C(CSc2nc3c(cc2C#N)CN(C)CC3)OC(N)=C(C#N)C1c1ccc(Cl)cc1 (centres undefined),0.2,-9.2,-1.2,2.9,58.1*,-7.1
COc1cc(C2C3=C(Nc4ncnn42)c2ccccc2CC3)cc(OC)c1OC (centres undefined),5.0*,6.4,-2.3,34.6*,-0.6,-3.5
O=c1c(-c2nc3ccccc3s2)cccn1Cc1ccc(Cl)cc1,68.5*,-87.0,96.4*,-3.9,3.5,0.2
Cc1ccc(O)c(C(=O)c2cc(C#N)c(=O)n(-c3c(C)n(C)n(-c4ccccc4)c3=O)c2)c1,-2.4,15.6,-6.5,5.9,79.4*,2.0
O=S(=O)(c1ccc2c(c1)OCCO2)N1CCC(n2nnc3cc(F)ccc32)CC1,-0.5,-7.0,-8.3,13.6,3.9,2.1
Cc1cc(C)nc(SC2=CS(=O)(=O)c3ccccc32)n1,-2.3,-12.3,-6.8,7.0,-2.6,-1.9
CCN(CC)c1ccc(/C=C(/C#N)c2nc3ccccc3[nH]2)c(OC(C)C)c1,-1.6,22.6,8.2,20.8,135.8*[fluorescence artefact?],10.9
C=CCNC(=O)C(=O)N/N=C/c1ccco1,0.2,.,.,-22.6,.,.
CC1=C(C(=O)Nc2ccc(F)cc2)C(c2ccc(C)o2)C2=C(CC(C)(C)CC2=O)N1 (centres undefined),-0.9,11.2,20.9*,-0.2,0.6,-6.6
CCOC(=O)/C=C1\SCC(=O)N1CC(=O)NC(C)c1ccc(F)cc1 (centres undefined),-1.7,.,.,-2.1,.,.
Cc1nn(-c2ccccc2)c(Cl)c1CN(C(=O)CCl)c1cccc2ccccc12,0.0,.,.,7.7,.,.
SMILES,GALR2 ag,S1P2 antag,S1P2 ag,GALR2 blocker,Rev-RRE block,EphB4 antag
Nc1c(C(=O)Nc2ccccc2)sc2nc(-c3ccco3)ccc12,-1.5,9.1,-3.8,-13.4,36.4*,7.9
O=c1oc2cc(OCc3ccc(F)cc3F)ccc2cc1-c1ccc2ccccc2n1,1.1,.,.,-0.6,.,.
O=C(NC(c1ccccc1)c1ccccc1)c1cccc(S(=O)(=O)NCc2ccccc2)c1,-0.8,.,.,-14.1,.,.
CC(C)n1c(SCC(=O)Nc2nc3ccccc3s2)nc2c1c(=O)n(C)c(=O)n2C,-1.8,-38.3,18.8*,-5.8,3.5,3.4
CC(C)c1ccccc1NC1=CC(=O)CC(C)(C)C1,0.2,.,.,-7.2,.,.
COc1ccc(N=Nc2nc3cc(Br)c(Br)cc3n2C)c(OC)c1,0.6,.,.,13.6,.,.
